The results in this text go back to ChEMBL document CHEMBL1157585, “Synthesis and characterization of novel 1,2,4-triazine derivatives with antiproliferative activity” (Bioorg Med Chem, 2010).

The logP is the decadic logarithm of the partition coefficient of the neutral form, usually between octanol and water. A high value points to higher lipophilicity. In general, GI50 refers to the concentration at which growth is held to half of that of the control. Read a low GI50 as greater sensitivity of the cells. The term CC50 denotes the concentration at which the toxic effect on the cells reaches its halfway point. A lower CC50 goes with harm at low concentration. One may read the pKd as the Kd on a negative log10 scale, so that one unit is a factor of ten.

The nature of data set [1]: Octanol-water partition coefficient, log P by RP-HPLC method. The class given is physicochemical.
Data set [2] in a line: Antiproliferative activity against HUVEC after 72 hrs by resazurin dye reduction assay. The following applies: human, HUVEC cells. The class given is cell-based. In general terms: The colour change of resazurin is a common sign of viable cells or microbes.
For another data set, the system named is K562. The data set can be described thus: Antiproliferative activity against human K562 cells after 72 hrs by resazurin dye reduction assay. The following applies: K562, 72 h. It is filed as functional. Put shortly: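 K-562 cells grown at 37 °C in RPMI 1640 with ultraglutamine, gentamicin and 10% heat-inactivated FBS. About 10,000 cells seeded per well in 0.1 mL medium. Compounds were dissolved in DMSO, diluted in DMEM and incubated with cells for 72 h at 37 °C, humidified, 5% CO2. Viable cells were read by CellTiter-Blue resazurin fluorescence. GI50 was taken where the dose-response curve crosses 50% of untreated control, with 4 parallels per concentration.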

The next data set deals with HeLa. The data set can be described thus: Cytotoxicity against human HeLa cells after 72 hrs by methylene blue staining. It is filed as functional. An outline of the steps: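 HeLa cells were cultured at 37 °C in RPMI 1640 with ultraglutamine, gentamicin and 10% heat-inactivated FBS, then pre-incubated 48 h without compound. Compound dilutions went onto the subconfluent monolayers, followed by 72 h at 37 °C, humidified, 5% CO2. Cells were fixed with glutaraldehyde, stained 15 min with 0.05% methylene blue and eluted with 0.33 N HCl, with OD read at 660 nm. CC50 was taken at 50% of untreated control, with 4 parallels per concentration.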

Another data set deals with Albumin (Homo sapiens, UniProt P02768). The data set can be described thus: Binding affinity to HSA after 30 mins assessed as quenching of intrinsic HSA fluorescence emission by spectrofluorimetric assay. It is filed as ADME. An outline of the steps: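 Intrinsic tryptophan fluorescence of HSA at 2 µM final in PBS pH 7.4. Compound stocks were made in DMSO and titrated at increasing concentrations, with 30 min incubation at ambient temperature. Kd came from a quadratic binding equation fitted by nonlinear least squares (Marquardt).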
Chain of Albumin (P02768 whole entry): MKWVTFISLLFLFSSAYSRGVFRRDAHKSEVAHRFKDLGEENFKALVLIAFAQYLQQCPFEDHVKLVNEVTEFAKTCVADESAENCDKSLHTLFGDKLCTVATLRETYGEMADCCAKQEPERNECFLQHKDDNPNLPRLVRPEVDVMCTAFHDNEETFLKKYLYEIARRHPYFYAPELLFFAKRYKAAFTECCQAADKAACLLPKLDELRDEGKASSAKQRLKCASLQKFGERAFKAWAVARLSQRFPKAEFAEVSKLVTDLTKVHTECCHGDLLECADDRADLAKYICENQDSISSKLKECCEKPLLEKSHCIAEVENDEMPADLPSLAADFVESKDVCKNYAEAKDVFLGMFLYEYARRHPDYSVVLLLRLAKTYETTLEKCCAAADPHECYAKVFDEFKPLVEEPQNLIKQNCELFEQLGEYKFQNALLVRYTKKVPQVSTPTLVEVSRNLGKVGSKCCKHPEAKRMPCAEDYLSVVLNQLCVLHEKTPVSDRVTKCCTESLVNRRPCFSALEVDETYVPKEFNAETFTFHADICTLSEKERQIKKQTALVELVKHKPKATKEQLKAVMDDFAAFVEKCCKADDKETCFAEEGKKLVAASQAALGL

Structures are written as SMILES. pKd: −log10 of the molar value. Converted amounts (≈) assume the structure as drawn.

On to `CN(C)C1=NN(c2ccc(Cl)cc2)CN(c2ccccc2Cl)C1=O`, for which, in data set [1], the logP was determined as 4.2. The compound also showed a GI50 at 72 h in data set [2] of 16.1 µg/mL (≈ 44.3 µM). Moreover, in the data set on K562, growth was halved (GI50) at 11 µg/mL (≈ 30.3 µM). The compound also registered a CC50 in the data set on HeLa of 39.4 µg/mL (≈ 108 µM). Also, the pKd at Albumin is 4.99.
Turning to `O=C1C(N2CCCCC2)=NN(c2ccccc2)CN1c1ccccc1Cl`, the logP in data set [1] was 4.6. Moreover, in data set [2], the GI50 at 72 h came out at 24.7 µg/mL (≈ 67 µM). In the data set on K562, this compound came in with a concentration for 50% growth inhibition (GI50) of 42 µg/mL (≈ 114 µM). In addition, the CC50 with HeLa worked out at 26 µg/mL (≈ 70.5 µM).
With `Cc1ccc(NC(=O)c2ccc(CN3CCN(C)CC3)cc2)cc1Nc1nccc(-c2cccnc2)n1` [IMATINIB], the GI50 at 72 h in data set [2] was found to be 10.9 µg/mL (≈ 22.1 µM). For the same compound, the concentration for 50% growth inhibition (GI50) in the data set with K562 was 0.1 µg/mL (≈ 0.203 µM).
On to `COc1cccc2c1C(=O)c1c(O)c3c(c(O)c1C2=O)C[C@@](O)(C(=O)CO)C[C@@H]3O[C@H]1C[C@H](N)[C@H](O)[C@H](C)O1` [DOXORUBICIN], for which, in data set [1], the logP was 0.71. In data set [2], this compound returned a GI50 at 72 h of 0.1 µg/mL (≈ 0.184 µM). In the data set on K562, the GI50 came to 1 µg/mL (≈ 1.84 µM). Moreover, the CC50 in the data set on HeLa worked out at 2 µg/mL (≈ 3.68 µM).
`O=C1C(N2CCOCC2)=NN(c2ccc(Cl)cc2)CN1c1ccccc1Cl` yielded a logP in data set [1] of 4. In data set [2], the GI50 at 72 h is 45.6 µg/mL (≈ 113 µM). Besides, the GI50 in the data set with K562 is > 50 µg/mL. Moreover, in the data set with HeLa, the 50% cytotoxic concentration (CC50) was > 50 µg/mL.
In data set [1], `O=C1C(N2CCCC2)=NN(c2ccc(Cl)cc2)CN1c1ccccc1Cl` showed a logP of 4.6. In addition, the 50% growth inhibitory concentration (GI50) at 72 h in data set [2] was determined as 18.9 µg/mL (≈ 48.6 µM). For the same compound, the GI50 in the data set with K562 was determined as 8.6 µg/mL (≈ 22.1 µM). Besides, the cytotoxic concentration (CC50) with HeLa is > 50 µg/mL. On Albumin, the pKd was 5.56.
The matching figures for `O=C1C(N2CCCC2)=NN(c2ccccc2)CN1c1ccccc1Cl`: 4, 40.9 µg/mL (≈ 115 µM), 5.2 µg/mL (≈ 14.7 µM), 44.3 µg/mL (≈ 125 µM) and 5.61.
In data set [1], `O=C1C(N2CCCCC2)=NN(c2ccc(Cl)cc2)CN1c1ccccc1Cl` yielded a logP of 5. Also, the GI50 at 72 h in data set [2] was > 50 µg/mL. Besides, the GI50 in the data set with K562 was > 50 µg/mL. Besides, the CC50 with HeLa was > 50 µg/mL.
In data set [1], `CN(C)C1=NN(c2ccccc2)CN(c2ccccc2Cl)C1=O` showed a log partition coefficient (logP) of 3.6. In addition, the GI50 at 72 h in data set [2] came out at 34.5 µg/mL (≈ 105 µM). The GI50 with K562 was determined as 5.8 µg/mL (≈ 17.6 µM). The 50% cytotoxic concentration (CC50) with HeLa worked out at 39.5 µg/mL (≈ 120 µM). In addition, on Albumin, the pKd was 5.10.
`O=C1C(N2CCOCC2)=NN(c2ccccc2)CN1c1ccccc1Cl`: the logP in data set [1] was found to be 3.5. The GI50 at 72 h in data set [2] was > 50 µg/mL. For the same compound, in the data set with K562, the concentration for 50% growth inhibition (GI50) was > 50 µg/mL. In addition, the CC50 with HeLa was > 50 µg/mL.
